Source: PubChem (several laboratories)
This is a sample that favours compounds with a hit; in the whole collection about 2.4% have one here.
UBC13 inh – human UBC13 polyubiquitination inhibition | AID 485273 | P61088 | inhibition, % at 20 µM | UBC13 polyubiquitin chain formation, TR-FRET | hit rate 0.47% among 330,000; in the data active = inhibition above about 45%, passing the limit was not always enough
TMEM16A inh – blocks the mouse calcium-activated chloride channel TMEM16A; HEK293 TMEM16A/YFP iodide influx fluorescence, ionomycin; normalized B-score (activity score, 25-100; higher = stronger inhibition) at 10 µM; hit rate 1.2% among 310,000;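 active = ratio plate-corrected score three or more library SD toward inhibition, starting fluorescence score within five deviations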;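 note: score derived from kinetic fluorescence span divided by baseline fluorescence per well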
DNA FID counter – fluorescent intercalator displacement, NS3 helicase counter-screen. DNA fluorescent intercalator displacement, fluorescence. inhibition, % at 7.9 µM. hit rate 0.17% among 290,000; in the data active = inhibition above about 37%;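 note: 0% = vehicle and 100% = reference compound; higher means more ethidium bromide displaced from hairpin DNA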
TMEM16A act – activators or potentiators of mouse TMEM16A chloride channel. hit rate 0.3% among 340,000. B-score at 10 µM. Q8BHY3. AID 623877. HEK293 TMEM16A/YFP-H148Q/I152L, iodide quench fluorescence; hits give low values;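 active = fluorescence-ratio B-score plate-corrected deviation score at least 3 library SD below zero, with starting fluorescence score within 5 deviations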;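 note: channel opened by trigger with iodide after compound preincubation; score built on the fluorescence ratio of max minus min over baseline; more negative score means more quench and so TMEM16A activation or potentiation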
Apaf-1 inh – inhibitors of human Apaf-1 apoptosome | O14727 | reconstituted apoptosome caspase-3 activity, DEVD-Rh110 fluorescence | inhibition, % at 20 µM | hit rate 0.71% among 330,000 | AID 489030; active = inhibition of at least 40% at 20 µM;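 note: plate controls were DMSO wells for no effect and DEVD-CHO caspase inhibitor wells for full effect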
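detection = Rh110 fluorescence intensity | test system = biochemical Apaf-1 apoptosome reconstitution | also added = cytochrome c and DEVD-Rh110 substrate | schedule = 30 min plus 50 min, RT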
Starred values were filed as active, the others as inactive; i = inactive; . = not tested or not shown.

SMILES | UBC13 inh | TMEM16A inh | DNA FID counter | TMEM16A act | Apaf-1 inh
COc1ccc(CN(C(=O)Cc2c[nH]c3ccccc23)C(C(=O)NC2CCCCC2)c2ccc(C)o2)cc1 (configuration not stated) | -12.0 | i | 89.0* | i | 27.5
Cc1nn(-c2cc(C(F)(F)F)ccc2Cl)c2nc(C(Cl)(Cl)Cl)[nH]c(=O)c12 | -6.7 | 100* | -25.6 | i | -5.4
O=C(N/C(=C/c1ccc(Br)cc1)C(=O)N1CCCCC1)c1ccccc1F | 6.4 | i | -62.0 | i | 13.0
COc1ccc(NC(=O)/C(Cl)=C(/Cl)S(=O)Cc2ccccc2Cl)cn1 (configuration not stated) | -3.6 | . | -35.9 | -4.6* | 11.0
OCC1(CCOc2ccccc2)CCN(Cc2nc3ccc(F)cc3[nH]2)CC1 | -11.5 | i | 20.9 | i | -6.4
COc1ccc(OC)c(S(=O)(=O)N2CCCC(C(=O)NCCN3CCOCC3)C2)c1 (configuration not stated) | 5.5 | i | -0.2 | i | 0.7
COc1ccc(S(=O)(=O)Nc2ccc(Cc3ccncc3)cc2)cc1OC | 2.3 | 25* | -10.2 | i | 5.6
N#Cc1cc2c(nc1SCC1COc3ccccc3O1)CCC2 (configuration not stated) | 20.3 | i | -1.6 | i | 11.8
CN(C)c1ccc(/C=C/c2cccc[n+]2[O-])cc1 | -3.2 | i | -5.2 | i | -10.3
Nc1nonc1-c1nc2ccccc2n1CC(=O)N/N=C/c1ccc(-c2cccc(C(=O)O)c2)o1 | -8.2 | . | -35.3 | i | 4.9
Cc1cccc(Nc2nc(NCc3ccco3)c3ccccc3n2)c1 | . | 25* | 18.1 | i | .
CCN(Cc1ccccc1)S(=O)(=O)c1ccc(S(=O)(=O)N(Cc2cccc(OC)c2)CC2CCCO2)cc1 (configuration not stated) | -7.5 | 25* | -16.4 | i | 12.7
CC(=O)C1C(c2ccc(F)cc2)C2C(C)=NN=C2CC1(C)O (configuration not stated) | 2.7 | i | -4.1 | i | -11.1
CC(C)NS(=O)(=O)c1ccc(OCC(=O)N2CCCC2)cc1 | -3.1 | i | 1.1 | i | -6.2
O=C(Nc1ncc([N+](=O)[O-])s1)c1ccco1 | -13.5 | i | 4.0 | i | 8.6
Cc1ccc(OCC(=O)OCC(=O)c2cccc([N+](=O)[O-])c2)cc1C | -5.8 | i | -0.6 | i | 10.8
COc1ccc(CCn2c(=N)c(C(=O)NCCN3CCOCC3)cc3c(=O)n4ccccc4nc32)cc1OC | -7.7 | i | 44.3* | i | -6.2
S=C(Nc1ccc2nsnc2c1)N1CCCCC1 | . | i | 1.2 | i | .
CCCN(CCC)CCCNC(=O)c1cc2cc3ccc(OC)cc3nc2o1 | 15.0 | i | 37.4* | i | -1.8
C[C@@H]1CN([C@H](C)CO)C(=O)Cc2cc(NC(=O)Nc3ccccc3)ccc2O[C@@H]1CN(C)C(=O)Nc1ccc2c(c1)OCO2 | -1.4 | . | . | i | 9.8
COCCN1C(=O)Cc2c1nc(N)c1c(N)nc(N3CCN(c4ccc(F)cc4)CC3)c(C#N)c21 | 0.1 | i | -5.7 | i | 10.3
Cc1ccc(C(=O)C[n+]2cc(-c3ccc(C)cc3)n3c2CCCCC3)cc1 | -0.7 | i | 38.9* | i | 0.6
COC1=C/C(=C/c2c(N)n3nc(CC(=O)N4CCCC4)sc3nc2=O)C=CC1=O | -36.0 | i | -29.9 | -5.71* | 7.0
CC(C)N1CCc2c(sc(NC(=O)c3ccc4ccccc4c3)c2C(N)=O)C1 | 22.6 | i | 14.7 | i | 12.5
CCOc1ccc(NC(=O)CCN2CCN(S(=O)(=O)c3ccc(Cl)cc3)CC2)cc1 | 1.0 | i | -4.2 | i | -10.4
SMILES | UBC13 inh | TMEM16A inh | DNA FID counter | TMEM16A act | Apaf-1 inh
CC1CCc2nc3sc4c(c3c(N)c2C1)CCCC4 (configuration not stated) | -3.3 | i | 1.6 | i | 7.4
CCSc1nnc(NC(=O)c2cccc(S(=O)(=O)N(C)c3ccc(C)cc3)c2)s1 | -2.0 | 25* | -2.0 | i | 8.9
CC(=O)Nc1ccc(-c2nnc(SCC(=O)n3c4c(c5ccccc53)CCCC4)n2C)cc1 | . | . | -4.2 | i | .
Cc1ccc(Cl)cc1N1CCN(C(=O)CSc2nnc3n2C(C)(C)Cc2ccccc2-3)CC1 | -3.7 | 100* | -11.1 | i | 32.4
O=C(Nc1cccc(Br)c1)c1ccc(CN2CCc3ccccc3C2)cc1 | -3.2 | 25* | 8.4 | i | 20.3
CCCCCCOC(=O)C[N+](C)(C)CCOC1CC2CCC1(C)C2(C)C (configuration not stated) | 54.5* | i | 23.4 | i | 52.4*
C=CCn1c(C)cc(-c2csc(NCC)n2)c1C | -3.3 | i | -2.5 | -5.38* | 24.5
C=CCOc1ccc(CN(C)CC(=O)Nc2ccc3c(c2)CCC3)cc1 | -2.9 | i | 36.9* | i | 2.8
CCc1ccc(S(=O)(=O)Nc2ccc(O)c3c(=O)cc(-c4ccccc4Cl)oc23)cc1 | -11.8 | i | . | i | 24.8
Cc1ccccc1C(=O)NNC(=S)NC(=O)c1ccc(Cl)cc1Cl | -15.5 | 100* | -11.6 | i | -28.7
CC(C)CC(=O)n1sc(NC(=O)c2ccccc2)nc1=O | -6.9 | i | -4.3 | i | -6.8
COc1cc(CCCN2CCNC[C@@H]2c2ccccc2)cc(OC)c1OC | 9.3 | . | . | i | 2.5
COc1ccc(NC(=O)c2c(C)noc2C(C)C)cc1S(=O)(=O)N1CCCCC1 | 1.7 | . | . | i | 15.7
COc1ccc(CCN2C(=O)c3cccc4cccc(c34)C2=O)cc1OC | 7.7 | i | 5.3 | i | -2.9
O=c1cc(-c2ccccc2Cl)oc2c(NS(=O)(=O)c3cc(Cl)cc(Cl)c3O)ccc(O)c12 | -12.7 | 100* | -12.6 | i | 1.4
Cc1ccc(SCc2cc(=O)[nH]c(Nc3nc(C)c4cccc(C)c4n3)n2)cc1 | -20.9 | i | 0.5 | i | 5.8
CCOC1=C/C(=C/c2c(N)n3nc(CC(=O)N4CCCC4)sc3nc2=O)C=CC1=O | -33.9 | i | -36.2 | i | 9.1
Cc1cc2nc(C)n(CCCNC(=O)Nc3cccc4ccccc34)c2cc1C | 16.8 | 25* | 1.7 | i | 3.5
CCOC(=O)C1(CC2CCCCO2)CCN(S(=O)(=O)c2c(C)nn(C)c2C)CC1 (configuration not stated) | 4.3 | i | -25.9 | i | 2.0
O=C(NC(Nc1nc2ccc([N+](=O)[O-])cc2s1)(C(F)(F)F)C(F)(F)F)c1ccccc1Cl | -21.8 | 100* | -1.6 | i | 10.1
CC[C@H](C)/C=C(C)/C=C/C(=O)Cc1cc(O)c(C)c(O)c1C=O | -35.4 | i | . | -12.8* | -3.7
CCOC(=O)Cn1nnnc1CN(Cc1ccccc1)Cc1cc2cc(CC)ccc2[nH]c1=O | 1.7 | 25* | -12.7 | i | 19.0
CCO[C@@H]1OC(C(N)=O)=C[C@H](C2CC2)[C@H]1CCCO | -4.5 | i | . | i | -3.9
NNC(=O)c1sccc1OCc1ccc(Cl)cc1Cl | 5.2 | 25* | -30.6 | i | 20.2
COc1ccc(N=Cc2[nH]c3ccccc3c2O)cc1 | -84.2 | i | 2.7 | -7.59* | 9.6
